The subject of series [1] is RAW264.7. Briefly: Antiinflammatory activity in mouse RAW264.7 cells assessed as reduction in LPS-induced NO production at 10 uM after 18 hrs by Griess assay relative to control. It is filed as functional. The conditions noted are these: RAW264.7, 18 h. A digest of the protocol: (§1)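 RAW 264.7 macrophages were stimulated with LPS together with test compound at 0.1, 1, 10, 25, 50 and 100 (six levels), with L-NMMA as the reference inhibitor. NO production was measured and expressed as % of the LPS-only control, with inhibition = 100 − that value. Results are mean ± SEM, n = 3, and IC50 came from the concentration series.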
A general note: Nitrite, measured by Griess reagent, commonly stands in for NO production.

The test system of series [2] is RAW264.7. In words: Antiinflammatory activity in mouse RAW264.7 cells assessed as reduction in LPS-induced NO production after 18 hrs by Griess assay. It is filed as functional, cell-based. The conditions noted are these: RAW264.7, 18 h. The method in brief:
as §1

Series [3] is described as follows: Cytotoxicity against mouse RAW264.7 cells assessed as cell viability at 10 uM after 24 hrs by CellTiter96 AQueous one solution cell proliferation assay (reference value: 100 +/- 2.4%). It is filed as cell-based. Conditions: read-out: Activity.
Series [4] is described as follows: Cytotoxicity against mouse RAW264.7 cells assessed as cell viability at 1 uM after 24 hrs by CellTiter96 AQueous one solution cell proliferation assay (reference value: 100 +/- 2.4%). It is filed as cell-based. Conditions: read-out: Activity.
A short description of series [5]: Cytotoxicity against mouse RAW264.7 cells assessed as cell viability at 50 uM after 24 hrs by CellTiter96 AQueous one solution cell proliferation assay (reference value: 100 +/- 2.4%). It is filed as cell-based. The conditions noted are these: read-out: Activity.
The nature of series [6]: Cytotoxicity against mouse RAW264.7 cells assessed as cell viability at 100 uM after 24 hrs by CellTiter96 AQueous one solution cell proliferation assay (reference value: 100 +/- 2.4%). It is filed as cell-based. Conditions: read-out: Activity.
For series [7], the system named is RAW264.7. In words: Antiinflammatory activity in mouse RAW264.7 cells assessed as reduction in LPS-induced NO production at 1 uM after 18 hrs by Griess assay relative to control. It is filed as functional. The conditions noted are these: RAW264.7, 18 h. A digest of the protocol:
as §1

Series [8] deals with RAW264.7. Briefly: Inhibition of iNOS expression in LPS-stimulated mouse RAW264.7 cells at 10 uM after 18 hrs by Western blot method. It is filed as functional, cell-based. (A western blot detects proteins with antibodies after separation by electrophoresis.)
The test system of series [9] is RAW264.7. Briefly: Effect on beta-actin expression in LPS-stimulated mouse RAW264.7 cells at 10 uM after 18 hrs by Western blot method. Conditions: raw264.7, 18 h. It is filed as cell-based.

Activity calls are given as the source filed them. The calls are words filed in the database; no cut-off is given here.

Broadly, the inhibition is the change of the read-out against control, counted positive when it falls. A word on the IC50: it is the concentration at which inhibition is half-maximal. Turning to `COc1cc(OC)c2c(c1)OCC(Cc1ccccc1O)C2=O` (racemic), the inhibition at 10 µM in the series on RAW264.7 [1] amounted to 20.5%. Besides, in the series on RAW264.7 [2], the 50% inhibitory concentration (IC50) amounted to 14.2 µM. In addition, the viability at 24 h, 10 µM in [3] is 165%. Besides, the viability at 24 h, 1 µM in series [4] came out at 98.6%. In addition, in series [5], the viability at 24 h, 50 µM was found to be 55.2%. The viability at 24 h, 100 µM in series [6] stood at 41.3%. Besides, in the series on RAW264.7 [7], the inhibition at 1 µM was -2.8%.
As for `COc1cc(O)c2c(c1)OCC(Cc1ccccc1O)C2=O` (centres undefined), in the series with RAW264.7 [1], the inhibition at 10 µM is 38%. In addition, the IC50 with RAW264.7 [2] is 12.4 µM. The viability at 24 h, 10 µM in series [3] is 81.1%. In addition, the viability at 24 h, 1 µM in series [4] came out at 97.7%. For the same compound, the viability at 24 h, 50 µM in series [5] is 34.2%. Also, in [6], the viability at 24 h, 100 µM amounted to 12.5%. Further, in the series on RAW264.7 [7], the inhibition at 1 µM was 2.8%.
Turning to `COc1cc(O)c2c(c1)OC/C(=C\c1ccccc1O)C2=O`, the inhibition at 10 µM with RAW264.7 [1] was found to be 92.5%. For the same compound, the IC50 with RAW264.7 [2] came to 2.09 µM. In addition, the “iNOS expression inhibition (active/inactive)” value with RAW264.7 [8] was “Active”. In addition, the viability at 24 h, 10 µM in [3] was found to be 97%. In addition, the Activity entry in the series with RAW264.7 [9] is listed as “Non-Toxic”. Also, the viability at 24 h, 1 µM in series [4] was 94%. Besides, the viability at 24 h, 50 µM in [5] amounted to 10.7%. Besides, the viability at 24 h, 100 µM in series [6] turned out to be 11%. Also, in the series on RAW264.7 [7], the inhibition at 1 µM was determined as 21.1%.
For the compound `COc1cc2c(c(OC)c1OC)C(=O)/C(=C/c1ccccc1O)CO2`, in the series with RAW264.7 [1], the inhibition at 10 µM was 83%. The IC50 in the series on RAW264.7 [2] was 2.91 µM. Moreover, the “iNOS expression inhibition (active/inactive)” value in the series on RAW264.7 [8] is “Active”. The viability at 24 h, 10 µM in [3] was found to be 93.4%. Moreover, in the series with RAW264.7 [9], the Activity result is listed as “Non-Toxic”. Also, the viability at 24 h, 1 µM in series [4] came out at 94.6%. Also, the viability at 24 h, 50 µM in [5] was determined as 11.8%. Further, in [6], the viability at 24 h, 100 µM was found to be 10.9%. For the same compound, the inhibition at 1 µM with RAW264.7 [7] amounted to 16.2%.
As for `COc1cc(OC)c2c(c1)OC/C(=C\c1ccccc1O)C2=O`, the inhibition at 10 µM with RAW264.7 [1] is 97.2%. In addition, the half-inhibitory concentration (IC50) in the series with RAW264.7 [2] was 1.26 µM. Besides, the “iNOS expression inhibition (active/inactive)” value in the series with RAW264.7 [8] is “Active”. Moreover, the viability at 24 h, 10 µM in [3] amounted to 114%. Moreover, in the series with RAW264.7 [9], the Activity result is on record as “Non-Toxic”. In addition, the viability at 24 h, 1 µM in series [4] turned out to be 108%. Further, the viability at 24 h, 50 µM in [5] is 13.3%. In addition, the viability at 24 h, 100 µM in series [6] turned out to be 11.7%. Also, the inhibition at 1 µM with RAW264.7 [7] came out at 38.5%.
For the compound `COc1ccc2c(c1)OCC(Cc1ccccc1O)C2=O` (centres undefined), the inhibition at 10 µM in the series on RAW264.7 [1] was 19.7%. In the series with RAW264.7 [2], the IC50 was determined as 14.2 µM. Also, the viability at 24 h, 10 µM in [3] amounted to 118%. In [4], the viability at 24 h, 1 µM was 152%. In addition, in series [5], the viability at 24 h, 50 µM turned out to be 49.4%. Besides, the viability at 24 h, 100 µM in [6] amounted to 31.5%. In addition, the inhibition at 1 µM in the series with RAW264.7 [7] stood at 9.2%.
For the compound `CNC(=N)NCCC[C@H](N)C(=O)O` [TILARGININE], the inhibition at 10 µM in the series with RAW264.7 [1] was 14.2%. The half-inhibitory concentration (IC50) in the series on RAW264.7 [2] stood at 16.1 µM. Moreover, the inhibition at 1 µM in the series with RAW264.7 [7] is -12.5%.
For `COc1ccc2c(c1)OC/C(=C\c1ccccc1O)C2=O`, the inhibition at 10 µM in the series with RAW264.7 [1] stood at 91.4%. In addition, the concentration for half-maximal inhibition (IC50) with RAW264.7 [2] stood at 1.75 µM. Besides, the “iNOS expression inhibition (active/inactive)” value in the series with RAW264.7 [8] was “Active”. The viability at 24 h, 10 µM in [3] was found to be 97.7%. The Activity entry in the series with RAW264.7 [9] is “Non-Toxic”. The viability at 24 h, 1 µM in [4] is 102%. Besides, the viability at 24 h, 50 µM in series [5] stood at 11%. The viability at 24 h, 100 µM in series [6] was found to be 11.1%. In addition, the inhibition at 1 µM with RAW264.7 [7] amounted to 28.4%.
In the case of `COc1cc2c(c(O)c1OC)C(=O)C(Cc1ccccc1O)CO2` (racemic), in the series on RAW264.7 [1], the inhibition at 10 µM amounted to 34.1%. Moreover, the concentration for half-maximal inhibition (IC50) with RAW264.7 [2] worked out at 12.2 µM. Moreover, the viability at 24 h, 10 µM in series [3] came to 96.7%. Moreover, in series [4], the viability at 24 h, 1 µM was 97.6%. Also, the viability at 24 h, 50 µM in [5] stood at 41.1%. In [6], the viability at 24 h, 100 µM came to 15.5%. Moreover, the inhibition at 1 µM in the series with RAW264.7 [7] is -11.8%.
Turning to `COc1cc2c(c(OC)c1OC)C(=O)C(Cc1ccccc1O)CO2` (racemic), the inhibition at 10 µM in the series with RAW264.7 [1] worked out at 15.9%. Further, in the series on RAW264.7 [2], the IC50 was 13.4 µM. Also, the viability at 24 h, 10 µM in series [3] amounted to 87.2%. Moreover, in series [4], the viability at 24 h, 1 µM came to 89.6%. In addition, the viability at 24 h, 50 µM in [5] was found to be 58.7%. Further, the viability at 24 h, 100 µM in series [6] stood at 44%. Also, the inhibition at 1 µM in the series on RAW264.7 [7] was -24.6%.

Source of the values: ChEMBL document CHEMBL4118140, “Synthesis and in vitro evaluation of homoisoflavonoids as potent inhibitors of nitric oxide production in RAW-264.7 cells” (Bioorg Med Chem Lett, 2018).
